Bioassay records: PubChem BioAssay, several laboratories
Only some compounds are listed: those with a hit (about 2.4% of all), similar ones and a draw of the others.
GASC-1 inh – inhibitors of GASC-1 histone demethylase, primary screen, biochemical, fluorescence, DELFIA europium; inhibition, % at 2.35 µM; GST-JMJD2C(1-420) H3K9me3 demethylation; actives 0.069% (n = 330,000);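 active means more than half of a compound's replicate wells show inhibition beyond 50%, single wells judged on their own value; inconclusive means some, but no more than half, of replicates pass 50% inhibition; inactive means no replicate passes 50% inhibition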;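 further: signal counts dimethyl H3K9 product captured on neutravidin plate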
pCIP destab – p/CIP-EGFP fusion destabilizers, primary screen, fluorescence, F442A cells; Q05BA5; 16 h; decrease of EGFP signal, % at 10 µM; actives 0.01% (n = 290,000);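 active means EGFP signal decrease of at least 30% at 10 µM or well 3 SD below plate mean, unless failing retest; inactive means the rest, including hits failing retest or dose response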
Target sequence (Q05BA5 1-1403): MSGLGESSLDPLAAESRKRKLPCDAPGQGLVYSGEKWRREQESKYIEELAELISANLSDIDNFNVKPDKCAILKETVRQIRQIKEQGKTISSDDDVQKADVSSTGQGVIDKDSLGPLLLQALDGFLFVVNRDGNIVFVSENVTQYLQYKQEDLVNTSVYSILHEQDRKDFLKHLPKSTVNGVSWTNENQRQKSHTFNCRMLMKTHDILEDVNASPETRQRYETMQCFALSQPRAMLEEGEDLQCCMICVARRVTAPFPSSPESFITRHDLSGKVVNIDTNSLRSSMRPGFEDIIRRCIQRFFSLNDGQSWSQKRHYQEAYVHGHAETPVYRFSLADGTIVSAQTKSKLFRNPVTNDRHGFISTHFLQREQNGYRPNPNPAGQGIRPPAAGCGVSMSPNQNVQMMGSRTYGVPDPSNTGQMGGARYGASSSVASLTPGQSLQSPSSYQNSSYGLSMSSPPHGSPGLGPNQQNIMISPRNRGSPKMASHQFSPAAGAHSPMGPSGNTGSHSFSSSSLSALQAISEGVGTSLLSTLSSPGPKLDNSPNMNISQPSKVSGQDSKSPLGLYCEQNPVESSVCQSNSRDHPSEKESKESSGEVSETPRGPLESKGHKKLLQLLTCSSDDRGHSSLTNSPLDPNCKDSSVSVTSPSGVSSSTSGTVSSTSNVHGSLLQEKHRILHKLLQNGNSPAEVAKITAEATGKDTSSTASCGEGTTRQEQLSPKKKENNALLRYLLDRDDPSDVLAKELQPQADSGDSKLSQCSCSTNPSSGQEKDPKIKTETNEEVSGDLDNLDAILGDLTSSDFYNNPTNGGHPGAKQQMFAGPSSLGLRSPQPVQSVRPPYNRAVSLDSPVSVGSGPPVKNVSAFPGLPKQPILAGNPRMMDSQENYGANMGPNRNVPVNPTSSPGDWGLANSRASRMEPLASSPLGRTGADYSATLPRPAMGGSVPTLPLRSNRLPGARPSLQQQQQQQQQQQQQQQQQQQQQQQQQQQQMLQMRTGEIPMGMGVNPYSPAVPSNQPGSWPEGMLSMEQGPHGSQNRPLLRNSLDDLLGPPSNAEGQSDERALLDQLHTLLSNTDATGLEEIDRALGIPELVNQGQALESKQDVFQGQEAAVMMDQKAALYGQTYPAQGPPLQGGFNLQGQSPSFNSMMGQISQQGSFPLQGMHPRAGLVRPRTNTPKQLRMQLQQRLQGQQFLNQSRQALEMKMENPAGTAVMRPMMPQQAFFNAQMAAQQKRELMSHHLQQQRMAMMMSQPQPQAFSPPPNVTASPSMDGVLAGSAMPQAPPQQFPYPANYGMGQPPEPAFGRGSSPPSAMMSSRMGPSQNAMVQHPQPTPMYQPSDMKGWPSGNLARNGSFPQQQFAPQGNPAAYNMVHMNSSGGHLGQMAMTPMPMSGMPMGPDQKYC
CTSL1 counter – Fasciola hepatica cathepsin L1 inhibitors, primary screen, counter-screen for PFM18AAP inhibitor project, biochemical, QFRET, fluorogenic peptide substrate; inhibition, % at 5.96 µM; actives 0.49% (n = 300,000); AID 1906, 2009; recombinant F. hepatica cathepsin L1, Z-Leu-Arg-MCA fluorescence;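 active means inhibition above the mean of all tested compounds plus 3 SD, set per screening campaign, cut at about 17% in these data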
Cardio protect – cardioprotection against H2O2-induced cell death, primary screen, uHTS, H9c2 cells, ATPLite luminescence. H9c2 cardiomyocytes, H2O2 injury protection, 2 h. protection from H2O2 cell death, % at 20 µM. actives 0.63% (n = 360,000). AID 588492, 2011;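 active means compounds giving at least 50% protection of heart cells from peroxide-induced death in the single-dose screen, raw or plate-pattern-corrected value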
T cruzi inh – inhibitors of intracellular T. cruzi growth, primary screen, luminescence, NIH3T3 host cells | T. cruzi beta-gal in NIH3T3, 90 h | inhibition, % (no concentration beside the values) | actives 1.4% (n = 300,000) | AID 1885, 2009;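 active means mean inhibition across valid replicates above about 55%, limit read from the data; inconclusive means mean below that limit but half or more replicates reach it; inactive means mean below it, under half of replicates reach it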;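 further: signal also drops with host cell toxicity which is not excluded here; higher percent means less beta-gal luminescence so fewer parasites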
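compound dosing = single 50 nL compound addition per well in DMSO | material = NIH/3T3 host cells with β-galactosidase reporter T. cruzi | input = 5,000 host fibroblasts per well | timing = ≥90 h infection period, 3 h prior cell attachment | read-out basis = percent inhibition of parasite-derived β-gal signal | detection = GalScreen β-gal luminescence, detergent lysis, 60 min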
PP5 inh – PP5 phosphatase inhibitors, primary screen, biochemical, fluorescence. Serine/threonine-protein phosphatase 5 (Homo sapiens), P53041. purified PP5c, OMFP substrate fluorescence. inhibition, % at 6.7 µM. actives 0.18% (n = 320,000). AID 1987, 2009;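 active means inhibition above the campaign's mean inhibition across all tested compounds plus 3 SD, cut at about 9.5% in these data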
A number is an active result.

Results for CC(C)Nc1ncnc2c1ncn2[C@H]1CN(Cc2ccccc2)C[C@@H](CO)O1 ?
Cardio protect: inactive

Results for Cc1ccc(-c2n[nH]c(=O)c3ccccc23)cc1S(=O)(=O)N(C)CCO ?
GASC-1 inh: inactive; pCIP destab: inactive; CTSL1 counter: inactive; Cardio protect: inactive; T cruzi inh: inactive; PP5 inh: inactive

What do the screens show for `CCC1Nc2ncnc(N3CCN(c4ccccc4)CC3)c2N(Cc2ccc(Br)cc2)C1=O` (configuration not stated)?
GASC-1 inh: inactive; CTSL1 counter: inactive; Cardio protect: inactive; T cruzi inh: 58; PP5 inh: inactive

How did CCNC(=O)C1(C)CCCN(C(=O)c2nc(C)oc2C)C1 (configuration not stated) do in these assays?
Cardio protect: inactive

Results for Cc1cc(C)c(C)c(S(=O)(=O)N2CCC(C(=O)N3CCCCCCC3)CC2)c1C ?
GASC-1 inh: inactive; pCIP destab: inactive; CTSL1 counter: inactive; Cardio protect: inactive; T cruzi inh: inactive; PP5 inh: inactive

How did O=C(CNCc1ccccn1)Nc1ccc([N+](=O)[O-])cc1C(=O)Nc1ccccc1F do in these assays?
GASC-1 inh: inactive; pCIP destab: inactive; CTSL1 counter: inactive; Cardio protect: inactive; T cruzi inh: inactive; PP5 inh: inactive

Results for O=c1[nH]nc(-c2ccc(NCCO)c([N+](=O)[O-])c2)c2ccccc12 ?
GASC-1 inh: inactive; pCIP destab: inactive; CTSL1 counter: inactive; Cardio protect: 68.3; T cruzi inh: inactive; PP5 inh: inactive

How did COc1nc(N/N=C/c2cc3c(cc2Br)OCO3)nc(N2CCOCC2)n1 do in these assays?
GASC-1 inh: inactive; pCIP destab: inactive; CTSL1 counter: inactive; Cardio protect: 54; T cruzi inh: inactive; PP5 inh: inactive

How did Cc1ccc(Cl)c(NC(=O)CSc2n[nH]c(=O)n2C2CC2)c1Cl do in these assays?
GASC-1 inh: inactive; Cardio protect: inactive; PP5 inh: inactive

Results for O=C(c1ccc([N+](=O)[O-])s1)N1CCN(c2ccccc2)CC1 ?
GASC-1 inh: inactive; pCIP destab: inactive; CTSL1 counter: inactive; Cardio protect: inactive; T cruzi inh: 69.5; PP5 inh: inactive

What do the screens show for `CC(C)(C)c1ccc(C(=O)CC(Sc2ccc(Cl)cc2)C(=O)O)cc1` (configuration not stated)?
GASC-1 inh: inactive; pCIP destab: inactive; CTSL1 counter: inactive; Cardio protect: inactive; T cruzi inh: 60.1; PP5 inh: inactive

What do the screens show for `OCc1csc(=Nc2ccccc2)n1-c1ccccc1`?
GASC-1 inh: 57; pCIP destab: inactive; CTSL1 counter: inactive; Cardio protect: inactive; T cruzi inh: inactive; PP5 inh: inactive

How did Cc1cc(C(=O)N/N=C/c2cc(Br)cc(Br)c2OC(=O)c2ccccc2)n[nH]1 do in these assays?
GASC-1 inh: inactive; pCIP destab: inactive; CTSL1 counter: inactive; T cruzi inh: inactive; PP5 inh: inactive

How did COc1ccc(NC(=O)CN(C)C(=O)C2=NN(c3ccccc3)C(=O)CC2)cc1 do in these assays?
GASC-1 inh: inactive; Cardio protect: inactive; PP5 inh: inactive

Results for O=C(CSc1ccc2ccccc2c1)NCCc1ccc(O)c(O)c1 ?
GASC-1 inh: inactive; pCIP destab: inactive; CTSL1 counter: inactive; Cardio protect: 80; T cruzi inh: inactive; PP5 inh: inactive

What do the screens show for `CCN(CC)Cc1c(O)ccc2c1O/C(=C\C=C\c1ccccc1)C2=O`?
GASC-1 inh: inactive; pCIP destab: inactive; CTSL1 counter: inactive; Cardio protect: inactive; T cruzi inh: 60; PP5 inh: inactive

Results for O=c1[nH]nc(CNc2ccc(OC(F)(F)F)cc2)c2ccccc12 ?
GASC-1 inh: inactive; pCIP destab: inactive; CTSL1 counter: inactive; Cardio protect: inactive; T cruzi inh: inactive; PP5 inh: inactive

How did COc1cc(Oc2ccccc2)nc(N)n1 do in these assays?
GASC-1 inh: inactive; CTSL1 counter: 30; Cardio protect: inactive; T cruzi inh: inactive; PP5 inh: inactive

What do the screens show for `CC(=O)Nc1cc(-c2ccc(CO)cc2)cn2c(-c3ccc(F)c(Cl)c3)cnc12`?
Cardio protect: inactive

Results for COc1cc(N)c(C(=O)c2nccc3cc(OC)c(OC)cc23)cc1OC ?
GASC-1 inh: inactive; pCIP destab: inactive; CTSL1 counter: inactive; Cardio protect: inactive; T cruzi inh: inactive; PP5 inh: inactive

What do the screens show for `Cc1c(NC(=O)C(C)OC(=O)c2sc3ccccc3c2Cl)c(=O)n(-c2ccccc2)n1C` (configuration not stated)?
GASC-1 inh: inactive; pCIP destab: inactive; CTSL1 counter: inactive; Cardio protect: inactive; T cruzi inh: inactive; PP5 inh: inactive

How did Cc1c(Cl)ccc2c(C(=O)Nc3cc(C(C)(C)C)on3)cc(-c3ccccn3)nc12 do in these assays?
GASC-1 inh: inactive; pCIP destab: inactive; CTSL1 counter: inactive; Cardio protect: inactive; T cruzi inh: 61; PP5 inh: inactive

What do the screens show for `O=C(Nc1ccccc1)c1ccc(Cn2cc(C(F)(F)F)ccc2=O)cc1`?
GASC-1 inh: inactive; pCIP destab: inactive; CTSL1 counter: inactive; Cardio protect: inactive; T cruzi inh: inactive; PP5 inh: inactive

How did Cc1ccc(C(=O)N(CCC2=CCCCC2)c2c(N)n(Cc3ccccc3)c(=O)[nH]c2=O)o1 do in these assays?
GASC-1 inh: inactive; CTSL1 counter: inactive; Cardio protect: inactive; T cruzi inh: inactive; PP5 inh: inactive

What do the screens show for `COc1cc(C=C2CN(C)C(=O)C2=O)ccc1O`?
Cardio protect: inactive

How did O=C(c1cccnc1)N1CCN(C(=O)c2cccc(Cl)c2)CC1 do in these assays?
GASC-1 inh: inactive; pCIP destab: inactive; CTSL1 counter: inactive; Cardio protect: inactive; T cruzi inh: inactive; PP5 inh: inactive

How did O=C(Nc1ccc(N2CCCCCC2)cc1)c1ccc[nH]1 do in these assays?
GASC-1 inh: inactive; Cardio protect: inactive; PP5 inh: inactive

How did COc1ccc2[nH]c(=O)c(CN(CCc3ccccc3)Cc3nnnn3CC3CCCO3)cc2c1 (configuration not stated) do in these assays?
GASC-1 inh: inactive; pCIP destab: inactive; CTSL1 counter: inactive; Cardio protect: 76.5; T cruzi inh: inactive; PP5 inh: inactive
